Values joined by “and” are separate entries in the source; they are usually repeats but may differ in a detail not shown here. Identical values can stand only once.
Tests used:
[1] = system: Fibroblast; assay: Multiplex assay against human fibroblast; type: toxicity, cell-based
Outline: (§1)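 Live cells were stained at seeding with Hoechst33342, BioTracker Green Microtubule Cytoskeleton Dye, MitoTracker Red and Annexin V Alexa Fluor 680, then imaged on a CQ1 microscope at 37°C and 5% CO2 after compound addition. CellPathfinder machine-learning gating split cells into Hoechst high-intensity objects or normal cells. Normal cells were split into healthy, pyknosed or fragmented nuclei, and pyknosed cells into mitotic or apoptotic. Tubulin, mitochondrial-mass and membrane-permeability phenotypes are per cents of healthy-nucleus cells.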

[2] = system: HEK-293T; assay: Multiplex assay against HEK293T; type: toxicity, cell-based; conditions: human; outline: as §1
[3] = 12 h, 1 µM, compound concentration 1 uM
[4] = 12 h, 10 µM, compound concentration 10 uM
[5] = 24 h, 1 µM, compound concentration 1 uM
[6] = 24 h, 10 µM, compound concentration 10 uM
[7] = 48 h, 1 µM, compound concentration 1 uM
[8] = 48 h, 10 µM, compound concentration 10 uM

Structure (SMILES): CCNC1(C(N)=O)CCN(c2ncnc3c2nc(-c2ccccc2Cl)n3-c2ccc(Cl)cc2)CC1 [OTENABANT]
- Population Apoptotic (%) [1, 3]: 26% and 37%
- Population Fragmented Nuclei (%) [1, 3]: 19% and 25%
- Population Healthy Nuclei (%) [1, 3]: 63% and 48%
- Population Hoechst High Intensity Objects (%) [1, 3]: 6% and 2%
- Population Membrane Permeable-Phenotype (%) [1, 3]: 1% and 6%
- Population Mitochondria Different-Phenotype (%) [1, 3]: 7% and 10%
- Population Mitotic Cells (%) [1, 3]: 73% and 62%
- Population Normal (%) [1, 3]: 93% and 97%
- Population Pyknosed Nuclei (%) [1, 3]: 17% and 26%
- Population Tubulin-Different-Phenotype (%) [1, 3]: 44% and 50%
- Total Cell Count [1, 3]: 161 and 156
- Population Apoptotic (%) [1, 4]: 57% and 40%
- Population Fragmented Nuclei (%) [1, 4]: 22% and 30%
- Population Healthy Nuclei (%) [1, 4]: 64% and 48%
- Population Hoechst High Intensity Objects (%) [1, 4]: 4% and 3%
- Population Membrane Permeable-Phenotype (%) [1, 4]: 0% and 12%
- Population Mitochondria Different-Phenotype (%) [1, 4]: 16% and 18%
- Population Mitotic Cells (%) [1, 4]: 42% and 59%
- Population Normal (%) [1, 4]: 95% and 96%
- Population Pyknosed Nuclei (%) [1, 4]: 12% and 21%
- Population Tubulin-Different-Phenotype (%) [1, 4]: 90% and 87%
- Total Cell Count [1, 4]: 170 and 216
- Population Apoptotic (%) [1, 5]: 26% and 34%
- Population Fragmented Nuclei (%) [1, 5]: 17% and 27%
- Population Healthy Nuclei (%) [1, 5]: 66% and 43%
- Population Hoechst High Intensity Objects (%) [1, 5]: 4% and 5%
- Population Membrane Permeable-Phenotype (%) [1, 5]: 0% and 9%
- Population Mitochondria Different-Phenotype (%) [1, 5]: 8% and 14%
- Population Mitotic Cells (%) [1, 5]: 73% and 65%
- Population Normal (%) [1, 5]: 95% and 94%
- Population Pyknosed Nuclei (%) [1, 5]: 15% and 29%
- Population Tubulin-Different-Phenotype (%) [1, 5]: 44% and 57%
- Total Cell Count [1, 5]: 154 and 155
- Population Apoptotic (%) [1, 6]: 54%
- Population Fragmented Nuclei (%) [1, 6]: 22% and 37%
- Population Healthy Nuclei (%) [1, 6]: 64% and 48%
- Population Hoechst High Intensity Objects (%) [1, 6]: 2% and 5%
- Population Membrane Permeable-Phenotype (%) [1, 6]: 0% and 7%
- Population Mitochondria Different-Phenotype (%) [1, 6]: 37% and 30%
- Population Mitotic Cells (%) [1, 6]: 45%
- Population Normal (%) [1, 6]: 97% and 94%
- Population Pyknosed Nuclei (%) [1, 6]: 12% and 13%
- Population Tubulin-Different-Phenotype (%) [1, 6]: 96% and 88%
- Total Cell Count [1, 6]: 174 and 235
- Population Apoptotic (%) [1, 7]: 68% and 59%
- Population Fragmented Nuclei (%) [1, 7]: 18% and 33%
- Population Healthy Nuclei (%) [1, 7]: 69% and 42%
- Population Hoechst High Intensity Objects (%) [1, 7]: 8% and 5%
- Population Membrane Permeable-Phenotype (%) [1, 7]: 0% and 13%
- Population Mitotic Cells (%) [1, 7]: 31% and 40%
- Population Normal (%) [1, 7]: 91% and 94%
- Population Pyknosed Nuclei (%) [1, 7]: 12% and 23%
- Population Tubulin-Different-Phenotype (%) [1, 7]: 41% and 72%
- Total Cell Count [1, 7]: 167 and 143
- Population Apoptotic (%) [1, 8]: 78% and 61%
- Population Fragmented Nuclei (%) [1, 8]: 30% and 46%
- Population Healthy Nuclei (%) [1, 8]: 61% and 47%
- Population Hoechst High Intensity Objects (%) [1, 8]: 8% and 2%
- Population Membrane Permeable-Phenotype (%) [1, 8]: 0% and 7%
- Population Mitochondria Different-Phenotype (%) [1, 8]: 49% and 26%
- Population Mitotic Cells (%) [1, 8]: 21% and 38%
- Population Normal (%) [1, 8]: 91% and 97%
- Population Pyknosed Nuclei (%) [1, 8]: 8% and 6%
- Population Tubulin-Different-Phenotype (%) [1, 8]: 92% and 89%
- Total Cell Count [1, 8]: 187 and 299
- Population Apoptotic (%) [2, 3]: 51% and 58%
- Population Fragmented Nuclei (%) [2, 3]: 8%
- Population Healthy Nuclei (%) [2, 3]: 80% and 76%
- Population Hoechst High Intensity Objects (%) [2, 3]: 10% and 6%
- Population Membrane Permeable-Phenotype (%) [2, 3]: 0%
- Population Mitochondria Different-Phenotype (%) [2, 3]: 48% and 66%
- Population Mitotic Cells (%) [2, 3]: 48% and 41%
- Population Normal (%) [2, 3]: 89% and 93%
- Population Pyknosed Nuclei (%) [2, 3]: 10% and 15%
- Population Tubulin-Different-Phenotype (%) [2, 3]: 52% and 44%
- Total Cell Count [2, 3]: 401 and 333
- Population Apoptotic (%) [2, 4]: 46% and 63%
- Population Fragmented Nuclei (%) [2, 4]: 3% and 4%
- Population Healthy Nuclei (%) [2, 4]: 74% and 67%
- Population Hoechst High Intensity Objects (%) [2, 4]: 16% and 9%
- Population Membrane Permeable-Phenotype (%) [2, 4]: 0%
- Population Mitochondria Different-Phenotype (%) [2, 4]: 82% and 96%
- Population Mitotic Cells (%) [2, 4]: 53% and 36%
- Population Normal (%) [2, 4]: 83% and 90%
- Population Pyknosed Nuclei (%) [2, 4]: 22% and 27%
- Population Tubulin-Different-Phenotype (%) [2, 4]: 50% and 43%
- Total Cell Count [2, 4]: 381 and 251
- Population Apoptotic (%) [2, 5]: 49% and 40%
- Population Fragmented Nuclei (%) [2, 5]: 8% and 12%
- Population Healthy Nuclei (%) [2, 5]: 80% and 75%
- Population Hoechst High Intensity Objects (%) [2, 5]: 5%
- Population Membrane Permeable-Phenotype (%) [2, 5]: 0%
- Population Mitochondria Different-Phenotype (%) [2, 5]: 43% and 47%
- Population Mitotic Cells (%) [2, 5]: 50% and 59%
- Population Normal (%) [2, 5]: 94%
- Population Pyknosed Nuclei (%) [2, 5]: 11%
- Population Tubulin-Different-Phenotype (%) [2, 5]: 44% and 41%

Reference: ChEMBL document CHEMBL5724801, “EUbOPEN Chemogenomics Library - Multiplex” (2024)
